According to PMC4144739 (The Journal of Experimental Medicine, 2014):
Entries after “also recorded” stand apart in the source; their conditions may differ.

Assays:
[1] = Solubility in physiological buffers; format: physicochemical
[2] = EAE induced by adoptive transfer of Th17 lymphocytes, clinical signs; format: in vivo, mouse (C57BL/6J); settings: 2 µg daily for 21 d beginning the day after adoptive transfer; groups of 10 mice
Summary of the method: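 Donor female C57BL/6J mice were immunised s.c. with MOG35-55 in CFA. On day 10, spleen and draining lymph node cells were restimulated for 3 d with 10 µg/ml MOG35-55 plus 10 ng/ml IL-23. Cells (15 × 10^6 per mouse) were given i.p. to 9-wk-old female recipients. PBS served as control. Mice were scored daily on a 0–5 scale, with atypical EAE scored separately.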

Amyloid fibril formation = format: physicochemical; settings: physiological buffers; ThT staining; Fig. S1
Summary of the method: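 Hexapeptide (200 µg in 50 µl) was combined with 100 mM MES pH 7.4 and a 1 M solution at the appropriate pH, then incubated at 37°C. ThT (10 µM solution, pre-addition) was added. Fluorescence was read at 485 nm with excitation at 440 nm. Run in triplicate and repeated twice.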

[3] = tested on: type 1 IFN (murine IFN-α4, 5, 12, and 13; consensus primers); test: Type 1 IFN induced in PBCs of healthy C57BL/6 mice; format: in vivo, mouse (C57BL/6); settings: compared with peptides that readily form fibrils
[4] = ref Kurnellas et al., 2013; cited from earlier work
[5] = tested on: inflammasomes in monocytes; settings: crystals of uric acid; cited from earlier work
[6] = uric acid administration; ref Scott et al., 2002; cited from earlier work

Molecule: Ac-VQIVYK-NH2 [Tau 623–628]
- solubility in physiological buffers [1]: limited solubility in physiological buffers

Molecule: SSTNVG [Amylin 28–33]
- clinical signs of Th17-induced EAE, 2 µg [2]: therapeutic in Th17-induced EAE
- amyloid fibril formation in vitro (Amyloid fibril formation): do not readily form fibrils in physiological buffers; also recorded: did not form detectable amounts of fibrils in vitro
- type 1 IFN production (summary) [3]: stimulated significantly less type 1 IFN production
- therapeutic effect of polar, nonionizable peptides in active EAE [4]: therapeutic

Molecule: O=c1[nH]c(=O)c2[nH]c(=O)[nH]c2[nH]1 [uric acid]
- endocytosis and inflammasome induction [5]: endocytosed and induce inflammasomes with subsequent secretion of IL-1β by monocytes
- therapeutic effect in EAE [6]: therapeutic benefit
